PMC5754937 (Indian Journal of Pharmacology, 2017)
Counter-ions that a name gives are not always drawn.

Assays:
Caco-2 cell monolayers = test: Caco-2 bidirectional permeability assay; type: in vitro ADME; settings: A-to-B and B-to-A
Visceral leishmaniasis = settings: cited from earlier work
[1] = In vivo pharmacokinetics in male BALB/c mice
[2] = Metabolic stability in pooled mouse liver microsomes; type: in vitro ADME
How it was run: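 Microsomes pooled from ~100 B6C3F1 mice (9–10 weeks old). Triplicate incubations: 25 μM test compound with 0.25 mg/mL protein in 50 mM phosphate (pH 7.4), 0.1% DMSO, preincubated 5 min at 37°C, then started with 1 mM NADPH. Samples taken at 0–60 min and quenched in ice-cold 10% perchloric acid with internal standard. LC-MS/MS peak-area ratios used; t½ from substrate disappearance. No-NADPH and heat-inactivated controls included.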

NC[C@@H]1O[C@H](O[C@H]2[C@@H](O)[C@H](O[C@@H]3[C@@H](O)[C@H](N)C[C@H](N)[C@H]3O[C@H]3O[C@H](CO)[C@@H](O)[C@H](O)[C@H]3N)O[C@@H]2CO)[C@H](N)[C@@H](O)[C@@H]1O [paromomycin, Paromomycin sulfate]
Caco-2 permeability (in words) (Caco-2 cell monolayers): negligible permeability | Caco-2 permeability (in words) (Caco-2 cell monolayers; listed as Paromomycin): low permeability | Cure rate (Visceral leishmaniasis; after 6 months, treatment with paromomycin i.m.): About 95% | Toxicity (in words) (Visceral leishmaniasis; i.m. route): no nephrotoxicity and reversible ototoxicity | Plasma clearance as % of hepatic (liver) blood flow ([1]; IV, mice): < 10% | clearance ([1]; male, BALB/c, mouse, plasma, iv, 15 mg/kg, CL, normal saline): 8 mL/min/kg | Stability in mouse liver microsomes (in words) [2]: unstable
